ChEMBL document CHEMBL1765040, “Synthesis and antiviral activity of N9-[3-fluoro-2-(phosphonomethoxy)propyl] analogues derived from N6-substituted adenines and 2,6-diaminopurines” (Bioorg Med Chem, 2011)
Activity calls are given as the source filed them. No cut-off for these calls is given here.

What was measured:
[1] = tested on: Human immunodeficiency virus 1; experiment: Antiviral activity against HIV1 3B infected in human CEM cells assessed as inhibition of virus-induced syncytium formation after 4 to 5 days by microscopic analysis; format: functional, organism-based; settings: Human immunodeficiency virus 1, 3B, CCRF-CEM
How it was run: (§1)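 CEM cells (~3 × 10^5 cells/mL) infected with 100 CCID50 per mL of HIV-1(IIIB) or HIV-2(ROD), with compound dilutions; 4–5 days at 37 °C, humidified CO2 atmosphere. Giant (syncytium) cell formation scored microscopically; EC50 is the concentration inhibiting giant cell formation by 50%.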

[2] = tested on: Human immunodeficiency virus 2; experiment: Antiviral activity against HIV2 ROD infected in human CEM cells assessed as inhibition of virus-induced syncytium formation after 4 to 5 days by microscopic analysis; format: functional, organism-based; settings: Human immunodeficiency virus 2, ISOLATE ROD, CCRF-CEM; how it was run: as §1
[3] = tested on: Moloney murine sarcoma virus; experiment: Antiviral against Moloney murine sarcoma virus infected in mouse C3H/3T3 cells assessed as inhibition of virus-induced cell transformation after 6 days post infection by microscopic analysis; format: functional, organism-based; settings: C3H/3T3, 144 h
How it was run: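 Murine embryo fibroblast C3H/3T3 monolayers infected with 75 focus-forming units of MSV, with test compound; transformation examined microscopically at day 6 postinfection. EC50 is the concentration inhibiting MSV-induced transformation by 50%.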

[4] = Cytotoxicity against human CEM cells assessed as inhibition of cell proliferation after 72 hrs by coulter counter analysis; format: cell-based, CCRF-CEM
How it was run: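 CEM cells, (5–7.5) × 10^4 per well, with test compound, grown 72 h at 37 °C in humidified CO2 atmosphere; cells counted by Coulter counter. IC50 is the concentration inhibiting proliferation by 50%.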

[5] = Cytotoxicity against human CEM cells assessed as minimum concentration required for morphological alteration by microscopic analysis; format: cell-based, CCRF-CEM
[6] = tested on: Human immunodeficiency virus 1; experiment: Antiviral activity against HIV1 infected in human MT4 cells assessed as inhibition of virus-induced cytopathicity; format: functional, organism-based; settings: Human immunodeficiency virus 1, MT4
[7] = Cytotoxicity against human MT4 cells; format: cell-based
[8] = target: N6-methyl-AMP deaminase, ADAL (Homo sapiens) (UniProt Q6DHV7); experiment: Activity at human recombinant N6-methyl-AMP deaminase assessed as reaction rate after 60 mins by HPLC analysis
N6-methyl-AMP deaminase, ADAL (Homo sapiens), sequence (Q6DHV7 whole entry, looked up): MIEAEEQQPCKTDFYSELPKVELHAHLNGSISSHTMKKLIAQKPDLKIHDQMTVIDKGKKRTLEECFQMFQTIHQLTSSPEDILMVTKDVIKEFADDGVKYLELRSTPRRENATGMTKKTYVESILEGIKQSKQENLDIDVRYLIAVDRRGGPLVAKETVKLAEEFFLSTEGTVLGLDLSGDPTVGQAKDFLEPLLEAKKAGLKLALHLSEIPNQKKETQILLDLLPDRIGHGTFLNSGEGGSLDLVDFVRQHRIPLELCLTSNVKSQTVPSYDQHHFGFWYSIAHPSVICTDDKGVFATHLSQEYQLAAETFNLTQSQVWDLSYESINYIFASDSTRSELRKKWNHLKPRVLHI

EC50 [1] | EC50 [2] | EC50 [3] | Activity [8] | Compound | CC50 at 72 h [4] | MCC [5] | EC50 [6] | CC50 [7]
> 100 µM | > 100 µM | > 100 µM |  | COCCNc1nc(N)nc2c1ncn2C[C@@H](CF)OCP(=O)(O)O | > 100 µM | > 100 µM |  | 
> 100 µM | > 100 µM | > 100 µM |  | Nc1nc(N2CCCC2)c2ncn(C[C@H](CF)OCP(=O)(O)O)c2n1 | > 100 µM | > 100 µM |  | 
51.7 µM | 103 µM | > 20 µM | 23.6 nmol/min/mg | CN(C)c1nc(N)nc2c1ncn2C[C@H](CF)OCP(=O)(O)O | > 287 µM | ≥ 100 µM |  | 
> 255 µM | 115 µM | 45 µM | 8.07 nmol/min/mg | CN(C)c1nc(N)nc2c1ncn2C[C@@H](CF)OCP(=O)(O)O | > 255 µM | > 100 µM |  | 
> 53 µM |  |  |  | CN(C)CCNc1nc(N)nc2c1ncn2C[C@H](CF)OCP(=O)(O)O | > 53 µM |  |  | 
18 µM | 36 µM | 69 µM | 5.64 nmol/min/mg | C=CCNc1nc(N)nc2c1ncn2C[C@H](CF)OCP(=O)(O)O | > 278 µM | > 100 µM |  | 

Further lines, the molecule ahead of its results:

Compound | EC50 [1] | EC50 [2] | EC50 [3] | Activity [8] | CC50 at 72 h [4] | MCC [5] | EC50 [6] | CC50 [7]
Nc1nc(N)c2ncn(C[C@H](CF)OCP(=O)(O)O)c2n1 |  |  |  |  |  |  | 4.3 µM | > 300 µM
C[C@H](Cn1cnc2c(N)ncnc21)OCP(=O)(O)O [TENOFOVIR ANHYDROUS] | 4.6 µM | 3.2 µM |  |  | > 250 µM | > 100 µM |  | 
Nc1nc(O)c2ncn(C[C@@H](CF)OCP(=O)(O)O)c2n1 |  |  |  |  |  |  | 3.9 µM | 103 µM
Nc1nc(NC2CC2)c2ncn(C[C@H](CF)OCP(=O)(O)O)c2n1 | 14.2 µM | 22.8 µM | 50 µM | 64.5 nmol/min/mg | > 278 µM | > 100 µM |  | 
Nc1nc(O)c2ncn(C[C@H](CF)OCP(=O)(O)O)c2n1 |  |  |  |  |  |  | 5.9 µM | > 300 µM
CCN(CC)c1nc(N)nc2c1ncn2C[C@@H](CF)OCP(=O)(O)O | > 100 µM | > 100 µM | > 100 µM |  | > 100 µM | > 100 µM |  | 
Nc1nc(NC2CC2)c2ncn(C[C@@H](CF)OCP(=O)(O)O)c2n1 | 25.5 µM | 11.1 µM | 6.9 µM | 1.98 nmol/min/mg | > 278 µM | > 100 µM |  | 
C=CCNc1nc(N)nc2c1ncn2C[C@@H](CF)OCP(=O)(O)O | > 247 µM | > 247 µM | > 100 µM | inactive | > 247 µM | > 100 µM |  | 
Nc1nc(N2CCCC2)c2ncn(C[C@@H](CF)OCP(=O)(O)O)c2n1 | > 100 µM | > 100 µM | > 20 µM |  | > 100 µM | ≥ 100 µM |  | 
CCN(CC)c1nc(N)nc2c1ncn2C[C@H](CF)OCP(=O)(O)O | > 100 µM | > 100 µM | > 100 µM |  | > 100 µM | > 100 µM |  | 
Nc1nc(N)c2ncn(C[C@@H](CF)OCP(=O)(O)O)c2n1 |  |  |  |  |  |  | 15 µM | > 300 µM
CCCNc1nc(N)nc2c1ncn2C[C@@H](CF)OCP(=O)(O)O | > 276 µM | > 276 µM | > 100 µM | inactive | > 276 µM | ≥ 100 µM |  | 
CN(C)CCNc1nc(N)nc2c1ncn2C[C@@H](CF)OCP(=O)(O)O | > 100 µM | > 100 µM | > 100 µM |  | > 100 µM | > 100 µM |  | 
Nc1ncnc2c1ncn2CCOCP(=O)(O)O [ADEFOVIR] | 7.4 µM | 7 µM | 2.1 µM |  | ≥ 250 µM | ≥ 100 µM |  | 
COCCNc1nc(N)nc2c1ncn2C[C@H](CF)OCP(=O)(O)O | > 100 µM | > 100 µM | > 100 µM |  | > 100 µM | > 100 µM |  | 
CCCNc1nc(N)nc2c1ncn2C[C@H](CF)OCP(=O)(O)O | 41.4 µM | 22.4 µM | > 100 µM | 4.17 nmol/min/mg | > 276 µM | > 100 µM |  | 
